Measurements published in PubChem BioAssay AID623956 (The Scripps Research Institute Molecular Screening Center, 2012).
Activity calls are given as the source filed them.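 How the source made its calls: active means at least 4-fold drop in recombinant frequency versus the solvent-only control; inactive means the rest.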

Test system: E. coli recBCD-deleted + H. pylori AddAB/RecA, Hfr recombinant frequency
Experiment: Hfr recombinant frequency reduction – colony formation, p(addAB), p(recA), 20 µM, counter-screen for AddAB inhibitor project, late-stage follow-up (AID 623956)
Conditions: at 20 µM; active compounds read high
Method in brief: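 Material – recBCD-deleted E. coli recipient carrying H. pylori addAB and recA plasmids · Repeats – duplicate experiments · Buffer or medium – LB broth · Incubation – compound exposure 1.5 h total, including 30 min mating · Technique – colony counts on selective and non-selective plates · Also added – HfrH donor strain V1306, mixed with recipients at 1:10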

How did the fold reduction turn out when `Cc1ccc2nc(/C(C#N)=C\c3ccc([N+](=O)[O-])o3)[nH]c2c1` was run?
Its fold reduction is 1 (inactive).

`CCn1cc(C(=O)O)c(=O)c2cnc(N3CCN(C(=S)Nc4ccccc4C(F)(F)F)CC3)nc21` was tested. Which fold reduction did it give?
The fold reduction was 5.

With `O=C(Nc1ccc(N2CCOCC2)cc1)c1ccc([N+](=O)[O-])o1` as the molecule, how does the fold reduction read?
Its fold reduction is 0.8 (inactive).

For `O=C(OCC(=O)c1cccs1)c1ccc([N+](=O)[O-])o1`, which fold reduction is on record?
The fold reduction was 0.9 (inactive).

Which fold reduction does the source give for `C=CCn1c(Sc2ncc([N+](=O)[O-])s2)n[nH]c1=O` here?
Its fold reduction is 1.1 (inactive).

With `Cc1cccnc1NC(=O)c1ccc([N+](=O)[O-])o1` as the molecule, how does the fold reduction read?
The fold reduction was 0.8 (inactive).

Which fold reduction does the source give for `NC(=O)c1ccsc1NC(=O)COC(=O)c1ccc([N+](=O)[O-])o1` here?
The fold reduction was 1.1 (inactive).

For `O=C(NCc1cccnc1)c1ccc([N+](=O)[O-])o1`, which fold reduction is on record?
The fold reduction was 0.8 (inactive).

`O=C(Nc1ncccn1)c1ccc([N+](=O)[O-])o1` was tested. Which fold reduction did it give?
The fold reduction was 0.9 (inactive).

With `O=C(Nc1cccc(NC(=O)c2ccccc2Cl)c1)c1ccc([N+](=O)[O-])o1` as the molecule, how does the fold reduction read?
The fold reduction was 0.8 (inactive).

Which fold reduction does the source give for `CC(=O)Nc1ccc2nc(NC(=O)c3ccc([N+](=O)[O-])o3)sc2c1` here?
The fold reduction was 1.1 (inactive).
